Published values gathered from unrelated publications.
Each line is one published result; the experiments were not run side by side.
Target: Ephrin type-B receptor 1 (EPHB1, Homo sapiens, UniProt P54762)

| SMILES | assay | setting | quantity | value |
| --- | --- | --- | --- | --- |
| Cc1noc([C@H]2C[C@@H](c3ccc(C(F)(F)F)cc3)CN(C(=O)N3CCS(=O)(=O)C3)C2)n1 | cell-free assay, competition with immobilised ligand | 1 µM | remaining binding | 100% |
| CCN(CC)CCNC(=O)c1c(C)[nH]c(/C=C2\C(=O)Nc3ccc(F)cc32)c1C | enzyme activity, inhibitor | 10 µM | inhibition | 91% |
| CO[C@@H](C)c1c(Nc2ccc([C@@H](N(C)C(=O)C3CCS(=O)(=O)CC3)C(F)(F)F)cc2)cnc2cc(Cl)nn12 | cell-free assay, competition with immobilised ligand | 1 µM | remaining binding | 92% |
| COc1cc(Nc2c(C#N)cnc3cc(OCCCN4CCN(C)CC4)c(OC)cc23)c(Cl)cc1Cl | cell-free assay | 0.5 µM | remaining signal | 11.8% |
| Cc1cnc(NC2CCOCC2)nc1-n1cnc(C(=O)NC(CN)c2cc(F)cc(Cl)c2)c1 (stereo not shown) | enzyme activity, inhibitor, radiometric | 1 µM | remaining activity | 125% |
| CNC(=O)c1cc(Oc2ccc(NC(=O)Nc3ccc(Cl)c(C(F)(F)F)c3)cc2)ccn1 | cell-free assay | 0.5 µM | remaining signal | 102% |
| CC(C)(C)c1nc2c(s1)c1nc(N)ncc1c1ccc(NS(=O)(=O)c3c(F)cccc3F)c(F)c12 | enzyme activity, inhibitor, radiometric | 1 µM | remaining activity | 76% |
| O=C(Nc1cnn(-c2csc(C(=O)NC3COC3)c2)c1)Nc1c(F)cccc1Cl | enzyme activity, inhibitor | 5 µM | remaining activity | 96.1% |
| Cc1ccc(Nc2nccc(N(C)c3ccc4c(C)n(C)nc4c3)n2)cc1S(N)(=O)=O | enzyme activity, inhibitor | 0.3 µM | inhibition | 8% |
| COc1cc(Nc2cnc(C#N)c(O[C@H](C)CN(C)C)n2)ncc1-c1cnn(C)c1 | enzyme activity, inhibitor, radiometric | 10 µM | remaining activity | 71% |
| Oc1cccc(-c2nc(N3CCOCC3)c3oc4ncccc4c3n2)c1 | enzyme activity, inhibitor | 10 µM | remaining activity | 131% |
| Cc1c(NC(=O)c2cc(C(N)=O)nc3cc(F)ccc23)c(C(F)(F)F)nn1Cc1ccc(C#N)cc1 | cell-free assay, competition with immobilised ligand | 1 µM | remaining binding | 66% |
| COc1cc(-c2cc(-c3ccc(N4CCNCC4)cc3)cnc2C)cc(OC)c1OC | enzyme activity, inhibitor | 1 µM | inhibition | 6% |
| C=CC(=O)Nc1cc(Nc2nccc(Nc3cc(Cl)c(F)cc3C(C)(C)O)n2)c(OC)cc1N1CC[C@@H](N(C)C)C1 | enzyme activity, inhibitor | 1 µM | inhibition | 24% |
| Cc1nccc(COC(=O)N2C[C@@H]3[C@@H](CNC(=O)c4ccc5[nH]nnc5c4)[C@@H]3C2)n1 | cell-free assay, competition with immobilised ligand | 1 µM | remaining binding | 95% |
| Clc1ccc(Nc2nnc(Cc3ccncc3)c3ccccc23)cc1 | cell-free assay | 0.5 µM | remaining signal | 107% |
| O=C(NCc1ncc(C(F)(F)F)cc1Cl)c1ccc2c(c1)C1(CCS(=O)(=O)CC1)[C@@H](C1CC1)N2S(=O)(=O)c1ccc(F)cc1 | cell-free assay, competition with immobilised ligand | 1 µM | remaining binding | 100% |
| COc1cc2ncnc(Nc3ccc(Oc4ccccc4)c(C)c3C)c2cc1OC | enzyme activity, inhibitor | 1 µM | inhibition | 3% |
| CCCOc1ccc(OC)c(F)c1C(=O)c1ccc(C(=O)N[C@@H]2CNC[C@H]2NC(=O)c2ccc3[nH]ncc3c2)cc1 | enzyme activity, inhibitor | 10 µM | remaining activity | 42% |
| O=C1NC(c2ccccn2)Sc2ccccc21 (stereo not shown) | cell-free assay, competition with immobilised ligand | 1 µM | remaining binding | 90% |
| Cc1sc(C(=O)NC2COC2)cc1-n1cc(NC(=O)Nc2c(F)cccc2Cl)cn1 | enzyme activity, inhibitor | 10 µM | remaining activity | 100% |
| CC(C)(O)[C@H]1CC[C@H](Nc2ccc3ncc(-c4cccc(C(F)(F)F)c4)n3n2)CC1 | enzyme activity, inhibitor | 1 µM | remaining activity | 85% |
| O=C(Nc1ccc(Oc2ccc(F)cc2)cc1)N1CCc2ncccc2[C@H]1c1ccc(F)cc1 | cell-free assay, competition with immobilised ligand | 1 µM | remaining binding | 100% |
| CNC(=O)c1cc2c(Oc3ccc(NC(=O)C4(C(=O)Nc5ccc(F)cc5)CC4)cc3)ccnc2cc1OC | enzyme activity, inhibitor, radiometric | 1 µM | inhibition | 99% |
| Nc1ncnc2occ(-c3ccc(NC(=O)Nc4cc(C(F)(F)F)ccc4F)cc3)c12 | cell-free assay | 20 µM | remaining signal | 0% |
| O=C(N1CCS(=O)(=O)CC1)N1C[C@H](c2ccc(OC(F)(F)F)cc2)C[C@H](c2nc(C3CC3)no2)C1 | cell-free assay, competition with immobilised ligand | 1 µM | remaining binding | 100% |
| N#CCCc1ccc2c(c1)-c1[nH]c3ccc([N+](=O)[O-])cc3c1CC(=O)N2 | cell-free assay | 0.5 µM | remaining signal | 99.1% |
| Cc1ccc(C(=O)NCc2ccsc2)cc1C#Cc1cn(C(C)C)c2ncnc(N)c12 | enzyme activity, inhibitor | 1 µM | activity vs control | 12% |
